# Source: ChEMBL document CHEMBL1158128, “Cytotoxic styryl-lactones from the leaves and twigs of Polyalthia crassa” (2006)
# Tests used:
# Conditions in all cases: read-out: ED50 (the source's name)
# [1] = test system: P388; test: Cytotoxicity against mouse P388 cells by SRB assay; assay type: functional
# Procedure, shortened: (§1)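 Colorimetric cytotoxicity read-out on a panel of cultured mammalian cancer cell lines, run by an earlier published method, with ellipticine as the positive control.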
# [2] = test system: KB; test: Cytotoxicity against human KB cells by SRB assay; assay type: functional; procedure, shortened: as §1
# [3] = test system: Col2; test: Cytotoxicity against human Col2 cells by SRB assay; assay type: functional; procedure, shortened: as §1
# [4] = Cytotoxicity against human BCA1 cells by SRB assay; assay type: functional; procedure, shortened: as §1
# [5] = test system: Lu1; test: Cytotoxicity against human Lu1 cells by SRB assay; assay type: functional; procedure, shortened: as §1
# [6] = Cytotoxicity against rat ASK cells by SRB assay
SMILES,EC50 [1],EC50 [2],EC50 [3],EC50 [4],EC50 [5],EC50 [6]
O=C(/C=C/c1ccccc1)O[C@@H]1[C@H]([C@@H](O)c2ccccc2)O[C@H]2CC(=O)O[C@@H]12 [(+)-CRASSALACTONE B],3.8 µg/mL,> 5 µg/mL,> 5 µg/mL,> 5 µg/mL,> 5 µg/mL,> 5 µg/mL
O=C1C=C[C@]2(C[C@H](O)[C@@H](c3ccccc3)O2)O1,1.1 µg/mL,3.3 µg/mL,4 µg/mL,3.2 µg/mL,> 5 µg/mL,3.1 µg/mL
Cc1c2ccncc2c(C)c2c1[nH]c1ccccc12 [ELLIPTECINE],0.52 µg/mL,0.65 µg/mL,0.53 µg/mL,0.65 µg/mL,0.56 µg/mL,0.6 µg/mL
COc1c(O)cc2c3c(cc4ccccc4c13)NC2=O [ARISTOLACTAM AII],2.7 µg/mL,> 5 µg/mL,> 5 µg/mL,> 5 µg/mL,> 5 µg/mL,> 5 µg/mL
O=C(/C=C/c1ccccc1)O[C@H](c1ccccc1)[C@H]1O[C@@H]2CC(=O)O[C@@H]2[C@H]1O [(+)-CRASSALACTONE C],> 5 µg/mL,> 5 µg/mL,> 5 µg/mL,> 5 µg/mL,> 5 µg/mL,> 5 µg/mL
O=C1C=C[C@H](OC(=O)/C=C/c2ccccc2)[C@H]([C@H](O)[C@H](O)c2ccccc2)O1,0.18 µg/mL,1.7 µg/mL,1.9 µg/mL,0.92 µg/mL,1.9 µg/mL,1.6 µg/mL
O=C1C=C[C@H](OC(=O)/C=C/c2ccccc2)[C@H]([C@H](OC(=O)/C=C/c2ccccc2)[C@H](OC(=O)/C=C/c2ccccc2)c2ccccc2)O1,3.1 µg/mL,> 5 µg/mL,> 5 µg/mL,> 5 µg/mL,> 5 µg/mL,> 5 µg/mL
